From ChEMBL document CHEMBL4513216, “Probing the Open Global Health Chemical Diversity Library for Multistage-Active Starting Points for Next-Generation Antimalarials” (ACS Infect Dis, 2020)

assay: Toxicity liver stage against HepG2, at 10uM; assay type: cell-based; design: test concentration 10 uM, cell line HepG2-A16-CD81EGFP; details: human, HepG2-A16-CD81EGFP cells; read-out: INHIBITION
Procedure, shortened: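 Uninfected HepG2-A16-CD81EGFP cells, 3 × 10^3 per well, 1536-well, plated on prespotted compound at 10 μM final, parasite-free screening media added to match infected plates; puromycin 10 μM positive, DMSO 0.5% negative; run in parallel with 48 h PbLuc assay at 37 °C, 5% CO2; viability by CellTiter-Glo luminescence, normalized to controls.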

Q: For O=C(NCCN1CCOCC1)N1CCN(c2ccccc2)CC1, which cytotoxicity at 10 µM is on record?
A: 8.84%

Q: Which cytotoxicity at 10 µM does the source give for CC(=O)c1cccc(NCC(=O)NC(N)=O)c1 here?
A: 2.54%

Q: For Cn1ncnc1-c1ccnc(NCCCc2ccncc2)n1, which cytotoxicity at 10 µM is on record?
A: -1.41%

Q: Which cytotoxicity at 10 µM does the source give for COc1cc(CNCc2ccc(-n3nc(C)cc3C)nc2)cc(OC)c1 here?
A: -8.57%

Q: For COc1cccc(COCC(=O)N2CCCC(n3cncn3)C2)c1 (stereo unspecified), which cytotoxicity at 10 µM is on record?
A: -21.1%

Q: For CCC(NC(=O)C1CCN(S(C)(=O)=O)CC1)c1ccc(C)cc1C (stereo unspecified), which cytotoxicity at 10 µM is on record?
A: -10.6%

Q: With CC(C)c1nc(CN(C)S(=O)(=O)c2cccs2)cs1 as the compound, how does the cytotoxicity at 10 µM read?
A: -48.8%

Q: For O=C(NS(=O)(=O)Cc1ccc(F)cc1)C1CCc2ccccc21 (stereo unspecified), which cytotoxicity at 10 µM is on record?
A: -13.1%

Q: Which cytotoxicity at 10 µM does the source give for CN(CC1COc2ccccc2O1)C(=O)CCn1cncn1 (stereo unspecified) here?
A: -7.36%

Q: For COC1CCN(CC(=O)NCc2ccc(OCC(N)=O)cc2)CC1, which cytotoxicity at 10 µM is on record?
A: -0.094%

Q: Which cytotoxicity at 10 µM does the source give for COC(=O)Cc1cn2cc(C(F)(F)F)ccc2n1 here?
A: 9.21%

Q: Which cytotoxicity at 10 µM does the source give for CC(C)Cn1cnc(S(=O)(=O)Nc2cccnc2-n2cccn2)c1 here?
A: -1.75%

Q: With COCc1ccc(C(=O)N2CCC(Oc3ccccc3)(C(=O)O)CC2)o1 as the compound, how does the cytotoxicity at 10 µM read?
A: 0.871%

Q: Which cytotoxicity at 10 µM does the source give for Cc1ccc(-c2nnc(C(C)NCCn3cc(C)cn3)o2)cc1 (stereo unspecified) here?
A: -15.8%

Q: Which cytotoxicity at 10 µM does the source give for CCOC(=O)c1cc2n(n1)CCCO2 here?
A: 3.86%

Q: With Cc1n[nH]c(C2CN(Cc3csc(C4CC4)n3)CCO2)n1 (stereo unspecified) as the compound, how does the cytotoxicity at 10 µM read?
A: -0.18%

Q: With COCCN(Cc1ccc(F)cc1Cl)C(=O)c1cnn(C)c1C as the compound, how does the cytotoxicity at 10 µM read?
A: 12.8%

Q: With CCn1nc(C)c(S(=O)(=O)Nc2cccc(C(=O)O)c2C)c1C as the compound, how does the cytotoxicity at 10 µM read?
A: -0.731%

Q: For Cc1cnc(CC2COCCN(Cc3nccn3C)C2)cn1 (stereo unspecified), which cytotoxicity at 10 µM is on record?
A: -2.25%

Q: Which cytotoxicity at 10 µM does the source give for O=C(CCc1nc(-c2ccccn2)no1)N1CCCC1c1ccsc1 (stereo unspecified) here?
A: -14.6%

Q: Which cytotoxicity at 10 µM does the source give for CCn1nc2c(cc1=O)CN(CC(=O)Nc1nnc(C)s1)CC2 here?
A: -18.2%

Q: Which cytotoxicity at 10 µM does the source give for O=C1CCCN1C(CNS(=O)(=O)C1CC1)Cc1cccc(F)c1 (stereo unspecified) here?
A: 1.49%

Q: Which cytotoxicity at 10 µM does the source give for COC(=O)c1ccc(NC(=O)CCc2ccncc2)c(C)c1 here?
A: 7.83%

Q: Which cytotoxicity at 10 µM does the source give for Cc1ccc(N2CCC3(CCC(=O)N3)CC2)nn1 here?
A: 0.903%

Q: For CCNC(=O)[C@@H]1C[C@H](N)CN1C1CCN(c2ccccc2OC)CC1, which cytotoxicity at 10 µM is on record?
A: -43.9%

Q: For Cc1cc(N2CCC3(CC2)C(C(=O)O)CC(=O)N3C)nc2ccccc12 (stereo unspecified), which cytotoxicity at 10 µM is on record?
A: -1.6%

Q: For CN1CCC(c2n[nH]c3ncccc23)C1 (stereo unspecified), which cytotoxicity at 10 µM is on record?
A: -20.1%

Q: With CCOCCC(=O)N1CCc2cccc(S(=O)(=O)N3CCOCC3)c2C1 as the compound, how does the cytotoxicity at 10 µM read?
A: -7.41%

Q: For CC(C)N(C)CC(=O)NCC(O)c1cc2ccccc2s1 (stereo unspecified), which cytotoxicity at 10 µM is on record?
A: -3.91%

Q: For CC(C)=CCN1CCN(C(=O)C2CCS(=O)(=O)C2)CC1 (stereo unspecified), which cytotoxicity at 10 µM is on record?
A: -90.5%

Q: Which cytotoxicity at 10 µM does the source give for O=C(Nc1ccc(N2CCOCC2)nc1)N1CCc2sccc2C1 here?
A: -2.26%

Q: Which cytotoxicity at 10 µM does the source give for CCCc1nc2c(c(C)c(C)n2CCN(C)C)c(N)c1CC here?
A: 12.9%

Q: For Cc1cnc(N2CC3(CCN(S(=O)(=O)C4CC4)C3)C2)nc1, which cytotoxicity at 10 µM is on record?
A: -109%

Q: For C[C@H]1C(=O)NC[C@H]2CN(Cc3cccc(F)c3)C[C@H]21, which cytotoxicity at 10 µM is on record?
A: 0.964%

Q: Which cytotoxicity at 10 µM does the source give for Cc1noc(C)c1CN1CCc2nn(C(C)C)c(=O)cc2C1 here?
A: -8.87%

Q: Which cytotoxicity at 10 µM does the source give for CNc1cccc(CC2COCCN(C(=O)c3cccnc3)C2)n1 (stereo unspecified) here?
A: -1.99%

Q: With CC(C)N(Cc1c[nH]nc1-c1ccc2c(c1)OCO2)Cc1nccn1C as the compound, how does the cytotoxicity at 10 µM read?
A: -7.8%

Q: Which cytotoxicity at 10 µM does the source give for COCCCN(C)C1CCCN(Cc2noc(C3CC3)n2)C1 (stereo unspecified) here?
A: -15.4%

Q: With CCOc1ccccc1CN(C)C(=O)CN1C(=O)OC[C@@H]1C(C)C as the compound, how does the cytotoxicity at 10 µM read?
A: -2.24%

Q: Which cytotoxicity at 10 µM does the source give for CC(=O)N1CCN(C(=O)NCc2cccnc2OC(C)C)CC1 here?
A: -17.5%

Q: Which cytotoxicity at 10 µM does the source give for O=S(=O)(C1CC1)N1CCO[C@@H]2CC(COCc3cccnc3)C[C@H]21 (stereo partly specified) here?
A: 7.01%

Q: With COc1ccc(-c2ncc(-c3nccn3CCN(C)C)cn2)cc1 as the compound, how does the cytotoxicity at 10 µM read?
A: 1.44%

Q: With CC(C)CCc1nc(CNCC2CN(C)CCO2)cs1 (stereo unspecified) as the compound, how does the cytotoxicity at 10 µM read?
A: -15.2%

Q: With Cc1ccccc1[C@@H]1CN(CCOCCO)C[C@H]1C(=O)O as the compound, how does the cytotoxicity at 10 µM read?
A: -4.54%

Q: With CS(=O)(=O)CCOCCNc1ccc(Br)cn1 as the compound, how does the cytotoxicity at 10 µM read?
A: -4.71%

Q: For O=C(CCNC(=O)C1CCCC1)NCc1cccnc1-n1cncn1, which cytotoxicity at 10 µM is on record?
A: -3.39%
